pEC50, pIC50: −log10 of the molar value. Active and inactive are the calls of the source. No cut-off for these calls is given here.
Tests used:
[1] = system: DU-145; experiment: Cell cycle arrest in human DU145 cells assessed as accumulation of cells at S phase at 1 uM after 72 hrs using propidium iodide stain by flow cytometry; type: functional
How it was run: (§1)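 DU145 cells treated with 1, 5, 10 or 100 µM for 24 or 72 h; vehicle 1% DMSO in water. Adherent and floating cells pooled, fixed in PBS-MeOH (1:2) at 4 °C for at least 18 h, then stained 30 min at room temperature in the dark with propidium iodide 50 µg/mL plus RNase A 50 µg/mL. Flow cytometry, excitation 488 nm, emission above 580 nm, doublets gated out. Sub-G1 region taken as DNA damage; at least three runs.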

[2] = system: DU-145; experiment: Cell cycle arrest in human DU145 cells assessed as accumulation of cells at S phase at 100 uM after 24 hrs using propidium iodide stain by flow cytometry; type: functional; how it was run: as §1
[3] = system: DU-145; experiment: Cell cycle arrest in human DU145 cells assessed as accumulation of cells at G2/M phase at 5 uM after 72 hrs using propidium iodide stain by flow cytometry; type: functional; how it was run: as §1
[4] = system: DU-145; experiment: Cell cycle arrest in human DU145 cells assessed as accumulation of cells at S phase at 10 uM after 72 hrs using propidium iodide stain by flow cytometry; type: functional; how it was run: as §1
[5] = system: DU-145; experiment: Antiproliferative activity in human DU145 cells at 10 uM after 24 hrs by XTT assay in the presence of Ac-LEHD-CMK; type: functional, cell-based
How it was run: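 DU145 cells pretreated 60 min with 50 µM Ac-DEVD-CMK or 50 µM Ac-LEHD-CMK, then exposed to 10 µM compound for 24 h (vehicle 1% DMSO in water). Proliferation read by XTT: labeling mixture added for 4 h at 37 °C, OD 450 nm (reference 650 nm) versus control wells; mean ± SE of three experiments.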

[6] = system: DU-145; experiment: Cell cycle arrest in human DU145 cells assessed as accumulation of cells at G1 phase at 1 uM after 72 hrs using propidium iodide stain by flow cytometry; type: functional; how it was run: as §1
[7] = system: DU-145; experiment: Cell cycle arrest in human DU145 cells assessed as accumulation of cells at S phase at 10 uM after 24 hrs using propidium iodide stain by flow cytometry; type: functional; how it was run: as §1
[8] = system: DU-145; experiment: Cell cycle arrest in human DU145 cells assessed as accumulation of cells at G1 phase at 10 uM after 72 hrs using propidium iodide stain by flow cytometry; type: functional; how it was run: as §1
[9] = system: DU-145; experiment: Cell cycle arrest in human DU145 cells assessed as accumulation of cells at S phase at 100 uM after 72 hrs using propidium iodide stain by flow cytometry; type: functional; how it was run: as §1
[10] = system: DU-145; experiment: Cell cycle arrest in human DU145 cells assessed as accumulation of cells at sub-G1 phase at 10 uM after 24 hrs using propidium iodide stain by flow cytometry; type: functional; how it was run: as §1
[11] = system: DU-145; experiment: Cell cycle arrest in human DU145 cells assessed as accumulation of cells at G1 phase at 5 uM after 24 hrs using propidium iodide stain by flow cytometry; type: functional; how it was run: as §1
[12] = system: DU-145; experiment: Cytotoxicity against human DU145 cells after 72 hrs by XTT assay; type: functional, cell-based; conditions: DU-145, 24 h, in the assay text read “after 24 hrs” for “after 72 hrs”
[13] = system: DU-145; experiment: Increase in the ratio of cytochrome C concentration from cytosol to mitochondria in human DU145 cells at 100 uM after 24 hrs by ELISA; type: functional, cell-based
How it was run: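 DU145 cells given 100 µM or DMSO vehicle for 6–24 h at 37 °C. Cytosolic fraction released with digitonin buffer on ice for 5 min; mitochondrial fraction taken by Triton/deoxycholate/SDS lysis and a 10000g spin. Cytochrome c in each fraction measured by ELISA and expressed as a cytosol/mitochondria ratio; three experiments, ANOVA with Dunnett's test.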

[14] = system: DU-145; experiment: Cell cycle arrest in human DU145 cells assessed as accumulation of cells at G1 phase at 1 uM after 24 hrs using propidium iodide stain by flow cytometry; type: functional; how it was run: as §1
[15] = system: DU-145; experiment: Cell cycle arrest in human DU145 cells assessed as accumulation of cells at G2/M phase at 1 uM after 24 hrs using propidium iodide stain by flow cytometry; type: functional; how it was run: as §1
[16] = system: DU-145; experiment: Cell cycle arrest in human DU145 cells assessed as accumulation of cells at S phase at 1 uM after 24 hrs using propidium iodide stain by flow cytometry; type: functional; how it was run: as §1
[17] = system: DU-145; experiment: Induction of apoptosis in human DU145 cells assessed as caspase9 activation after 24 hrs by ELISA; type: functional, cell-based; conditions: TDE = time-dependent effect
How it was run: (§2)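 DU145 cells treated with 10 µM for 1, 3, 6, 12 and 24 h and lysed. Lysate (60 µg) incubated with Ac-DEVD-pNA or Ac-LEHD-pNA in PIPES buffer pH 7.2 at 37 °C for 1 h in the dark. pNA release read at 405 nm and expressed as percent change against untreated control.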

[18] = system: DU-145; experiment: Induction of apoptosis in human DU145 cells assessed as caspase3 activation at 10 uM by ELISA; type: functional, cell-based; how it was run: as §2
[19] = system: DU-145; experiment: Cell cycle arrest in human DU145 cells assessed as accumulation of cells at G1 phase at 100 uM after 24 hrs using propidium iodide stain by flow cytometry; type: functional; how it was run: as §1
[20] = system: DU-145; experiment: Cell cycle arrest in human DU145 cells assessed as accumulation of cells at G2/M phase at 100 uM after 72 hrs using propidium iodide stain by flow cytometry; type: functional; how it was run: as §1
[21] = system: DU-145; experiment: Induction of apoptosis in human DU145 cells assessed as increase in intracellular ROS level at 10 uM by DCHF-DA assay; type: functional, cell-based
[22] = system: DU-145; experiment: Cell cycle arrest in human DU145 cells assessed as accumulation of cells at G1 phase at 100 uM after 72 hrs using propidium iodide stain by flow cytometry; type: functional; how it was run: as §1
[23] = system: DU-145; experiment: Cell cycle arrest in human DU145 cells assessed as accumulation of cells at sub-G1 phase at 5 uM after 72 hrs using propidium iodide stain by flow cytometry; type: functional; how it was run: as §1
[24] = system: DU-145; experiment: Induction of apoptosis in human DU145 cells assessed as caspase9 activation by ELISA; type: functional, cell-based; conditions: TDE = time-dependent effect; how it was run: as §2

**Q.** With `CCCCCCCCCCCCCCCCCCCCCCCC/C=C(/C(=O)OC)[C@@H](O)C(C)=O` [SECOTENUIFOLIDE A] as the molecule, how does the Activity [1] read?
**A.** Its Activity is 2.88%.

**Q.** And the Activity [2]?
**A.** Its Activity is 10.04%.

**Q.** And the Activity [3]?
**A.** The Activity was 31.74%.

**Q.** What about the Activity [4] of the same molecule?
**A.** The Activity was 3.62%.

**Q.** And the Activity [5]?
**A.** Its Activity is “inactive”.

**Q.** And the Activity [6]?
**A.** Its Activity is 53.11%.

**Q.** What about the Activity [7] of the same molecule?
**A.** The Activity was 3.8%.

**Q.** And the Activity [8]?
**A.** Its Activity is 48.3%.

**Q.** What about the Activity [9] of the same molecule?
**A.** The Activity was 5.38%.

**Q.** What about the Activity [10] of the same molecule?
**A.** The Activity was 19.72%.

**Q.** And the Activity [11]?
**A.** Its Activity is 34.96%.

**Q.** And the pEC50 [12]?
**A.** The pEC50 was > 5.15.

**Q.** And the pIC50 [12]?
**A.** The pIC50 was 5.28.

**Q.** What about the Activity [13] of the same molecule?
**A.** Its Activity is “Active”.

**Q.** What about the Activity [14] of the same molecule?
**A.** Its Activity is 44.45%.

**Q.** And the Activity [15]?
**A.** Its Activity is 43.3%.

**Q.** And the Activity [16]?
**A.** Its Activity is 3.31%.

**Q.** What about the Activity [17] of the same molecule?
**A.** The Activity was “tde”.

**Q.** What about the Activity [18] of the same molecule?
**A.** The Activity was “Active”.

**Q.** And the Activity [19]?
**A.** Its Activity is 35.57%.

**Q.** And the Activity [20]?
**A.** Its Activity is 30%.

**Q.** And the Activity [21]?
**A.** Its Activity is “Active”.

**Q.** What about the Activity [22] of the same molecule?
**A.** The Activity was 28.57%.

**Q.** What about the Activity [23] of the same molecule?
**A.** Its Activity is 14.24%.

**Q.** What about the Activity [24] of the same molecule?
**A.** The Activity was “tde”.
